Test results from ChEMBL document CHEMBL3593160, “Orally active ghrelin receptor inverse agonists and their actions on a rat obesity model” (Bioorg Med Chem, 2015).
Activity calls are given as the source filed them. The rule behind the calls is not given here.

How the values were obtained:
[1] = Ratio of free plasma concentration in Sprague-Dawley rat model of high-fat diet-induced obesity at 10 mg/kg, po BID for 3 week to IC50 for displacement of [125I]human ghrelin from rat ghrelin receptor expressed in CHO cell membranes; assay type: organism-based; settings: in vivo, 504 h
Procedure, shortened: (§1)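 Free concentration = total concentration × free fraction from human plasma protein binding by equilibrium dialysis. Plasma level is AUC0-24/24 h on day 1 of twice-daily oral dosing in HFD-obese SD rats. Brain level is plasma × B/P ratio from normal rats. Each is divided by the binding IC50.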

[2] = target: T1, Growth hormone secretagogue receptor type 1 (Rattus norvegicus, UniProt O08725); test: Antagonist activity at rat ghrelin receptor expressed in CHO cells assessed as blocking of human ghrelin-induced response by FLIPR based intracellular Ca2+ mobilization assay; assay type: functional, cell-based
Procedure, shortened: (§2)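 CHO cells stably expressing rat ghrelinR, loaded with Calcium 3 dye for 2.5 h at room temperature in HBSS with 20 mM Hepes, 2.5 mM probenecid and 1 mg/mL BSA. Compound added, then 1 nM human ghrelin. Response taken as peak fluorescence minus basal.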

[3] = target: Growth hormone secretagogue receptor type 1 (Rattus norvegicus) (UniProt O08725); test: Antagonist activity at rat ghrelin receptor expressed in CHO cells assessed as blocking of human ghrelin-induced response by FLIPR based intracellular Ca2+ mobilization assay relative to control; assay type: functional, cell-based; procedure, shortened: as §2
Rattus norvegicus [4] = test: Inhibition of total calorie intake in Sprague-Dawley rat model of high-fat diet-induced obesity at 30 mg/kg, po BID 3 weeks; assay type: functional, organism-based; settings: in the assay text read “14 days” for “3 weeks”
Procedure, shortened: (§3)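 Male SD rats given a 60% fat diet for 10 weeks, habituated 3 weeks to oral vehicle, and randomized to vehicle, treatment or pair-fed groups. Oral dosing twice daily (9:30 am, 6:00 pm) as a 0.5% hydroxypropyl cellulose suspension. Body weight and daily food intake recorded before the morning dose. Pair-fed rats got the previous day's treated-group mean intake plus vehicle.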

[5] = Ratio of drug level in brain to plasma of Sprague-Dawley rat at 1 mg/kg, iv after 2 hrs by LC/MS/MS method; assay type: ADME, organism-based; settings: read-out: BPR
[6] = Ratio of drug concentration in brain of Sprague-Dawley rat model of high-fat diet-induced obesity at 30 mg/kg, po BID for 3 week to IC50 for displacement of [125I]human ghrelin from rat ghrelin receptor expressed in CHO cell membranes; assay type: organism-based; settings: in vivo, 504 h
Procedure, shortened: (§4)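 Brain level estimated as mean plasma concentration (AUC0-24/24 h, day 1 of twice-daily oral dosing in HFD-obese SD rats) multiplied by the B/P ratio from normal rats. The ratio divides this by the binding IC50.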

[7] = Plasma concentration in Sprague-Dawley rat model of high-fat diet-induced obesity at 30 mg/kg, po BID for 3 weeks; assay type: ADME, organism-based
Procedure, shortened: (§5)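 Male SD rats fed 60% fat diet for 10 weeks, habituated to oral vehicle dosing for 3 weeks. Compound given orally as a suspension in 0.5% hydroxypropyl cellulose at 9:30 am and 6:00 pm. Plasma levels measured on the first dosing day. AUC0-24 from these levels; mean plasma concentration = AUC0-24/24 h.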

[8] = target: Growth hormone secretagogue receptor type 1 (Rattus norvegicus) (UniProt O08725); test: Antagonist activity at ghrelin receptor in Sprague-Dawley rat primary pituitary cells assessed as inhibition of ghrelin-induced growth hormone secretion incubated for 15 mins by ELISA method relative to control; assay type: cell-based; settings: Pituitary gland cell
Procedure, shortened: (§6)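 SD rat (6–8 weeks, male) anterior pituitary cells dispersed with collagenase and papain and cultured 2 days. Cells preincubated 1.5 h in HBSS with 1% BSA, 0.25% glucose and 25 mM HEPES, then treated 15 min at 37 °C with 1 nM ghrelin present. GH in supernatant measured by ELISA. Inhibition = (C−E)/C×100.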

[9] = Plasma concentration in Sprague-Dawley rat model of high-fat diet-induced obesity at 10 mg/kg, po BID for 3 weeks; assay type: ADME, organism-based; procedure, shortened: as §5
[10] = Ratio of plasma concentration in Sprague-Dawley rat model of high-fat diet-induced obesity at 10 mg/kg, po BID for 3 week to IC50 for displacement of [125I]human ghrelin from rat ghrelin receptor expressed in CHO cell membranes; assay type: organism-based; settings: in vivo, 504 h
Procedure, shortened: (§7)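 Mean plasma concentration (AUC0-24/24 h, day 1 of twice-daily oral dosing in HFD-obese SD rats) divided by the binding IC50.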

[11] = target: Growth hormone secretagogue receptor type 1 (Rattus norvegicus) (UniProt O08725); test: Inverse agonist activity rat ghrelin receptor expressed in HEK293 cells by luciferase reporter gene assay relative to control; assay type: cell-based
Procedure, shortened: (§8)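 HEK293 cells transiently transfected (about 5 h, Lipofectamine 2000) with rat ghrelinR vector (10 ng) and pNFAT-Luc (100 ng) per well. Compounds added in RPMI1640 with 0.1% dialyzed FBS and incubated overnight at 37 °C. Constitutive NFAT-luciferase signal read by luminescence; viability checked by AlamarBlue.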

[12] = Ratio of plasma concentration in Sprague-Dawley rat model of high-fat diet-induced obesity at 30 mg/kg, po BID for 3 week to IC50 for displacement of [125I]human ghrelin from rat ghrelin receptor expressed in CHO cell membranes; assay type: organism-based; settings: in vivo, 504 h; procedure, shortened: as §7
[13] = target: T1, Growth hormone secretagogue receptor type 1; test: Antagonist activity at ghrelin receptor in Sprague-Dawley rat primary pituitary cells assessed as inhibition of ghrelin-induced growth hormone secretion incubated for 15 mins by ELISA method; assay type: cell-based, Pituitary gland cell; procedure, shortened: as §6
Rattus norvegicus [14] = test: Oral bioavailability in Sprague-Dawley rat at 10 mg/kg by LC/MS/MS method; assay type: ADME, organism-based; settings: in vivo
Procedure, shortened: (§9)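 Non-fasted SD rats (n = 3/group) dosed 10 mg/kg orally or 1 mg/kg iv in 5% DMSO/10% HPCD in saline. Heparinized plasma sampled 0.08 (iv only) to 24 h. Parameters by noncompartmental analysis.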

[15] = Ratio of free drug concentration in brain of Sprague-Dawley rat model of high-fat diet-induced obesity at 10 mg/kg, po BID for 3 week to IC50 for displacement of [125I]human ghrelin from rat ghrelin receptor expressed in CHO cell membranes; assay type: organism-based; settings: in vivo, 504 h; procedure, shortened: as §1
[16] = Ratio of drug concentration in brain of Sprague-Dawley rat model of high-fat diet-induced obesity at 10 mg/kg, po BID for 3 week to IC50 for displacement of [125I]human ghrelin from rat ghrelin receptor expressed in CHO cell membranes; assay type: organism-based; settings: in vivo, 504 h; procedure, shortened: as §4
[17] = AUC (0 to 24 hrs) in Sprague-Dawley rat model of high-fat diet-induced obesity at 30 mg/kg, po BID for 3 weeks; assay type: ADME, organism-based; parameters: time < 24 hr, dose 30 mg/kg, route oral; settings: in vivo; procedure, shortened: as §5
[18] = Ratio of free plasma concentration in Sprague-Dawley rat model of high-fat diet-induced obesity at 30 mg/kg, po BID for 3 week to IC50 for displacement of [125I]human ghrelin from rat ghrelin receptor expressed in CHO cell membranes; assay type: organism-based; settings: in vivo, 504 h; procedure, shortened: as §1
[19] = Protein binding in human plasma at 10 uM incubated for 4 hrs by equilibrium dialysis; assay type: ADME, cell-free; settings: read-out: PPB
Procedure, shortened: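 10 µM compound in human plasma dialysed against DPBS pH 7.4 for 4 h at 37 °C by rapid equilibrium dialysis. Plasma and buffer fractions acetonitrile-extracted and quantified by LC/MS/MS.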

[20] = Drug concentration in brain of Sprague-Dawley rat model of high-fat diet-induced obesity at 10 mg/kg, po BID for 3 weeks; assay type: ADME, organism-based; settings: read-out: Drug uptake; procedure, shortened: as §4
Rattus norvegicus [21] = test: Inhibition of total calorie intake in Sprague-Dawley rat model of high-fat diet-induced obesity at 10 mg/kg, po BID 3 weeks; assay type: functional, organism-based; settings: in the assay text read “14 days” for “3 weeks”; procedure, shortened: as §3
Rattus norvegicus [22] = test: Total clearance in Sprague-Dawley rat at 1 mg/kg, iv by LC/MS/MS method; assay type: ADME, organism-based; settings: in vivo; procedure, shortened: as §9
Rattus norvegicus [23] = test: AUC (0 to 24 hrs) in Sprague-Dawley rat model of high-fat diet-induced obesity at 10 mg/kg, po BID for 3 weeks; assay type: ADME, organism-based; parameters: dose 10 mg/kg, time < 24 hr, route oral; settings: in vivo; procedure, shortened: as §5
Liver microsome = test: Metabolic stability in human liver microsomes assessed as metabolic rate at 1 uM incubated for 30 mins in presence of NADPH by LC/MS/MS method; assay type: ADME; settings: 0.5 h
[24] = Drug concentration in brain of Sprague-Dawley rat model of high-fat diet-induced obesity at 30 mg/kg, po BID for 3 weeks; assay type: ADME, organism-based; settings: read-out: Drug uptake; procedure, shortened: as §4
[25] = target: T1, Growth hormone secretagogue receptor type 1; test: Inverse agonist activity rat ghrelin receptor expressed in HEK293 cells by luciferase reporter gene assay; assay type: cell-based; procedure, shortened: as §8
[26] = target: T1, Growth hormone secretagogue receptor type 1; test: Displacement of [125I]human ghrelin from rat ghrelin receptor expressed in CHO cell membranes incubated for 30 mins by scintillation counting method
Procedure, shortened: (§10)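 Membranes from CHO cells stably expressing rat or human ghrelinR (3.34 µg protein) incubated with 0.04 nM [125I]human ghrelin and varied compound concentrations for 30 min at room temperature. Buffer: 50 mM Hepes pH 7.5, 1 mM CaCl2, 5 mM MgCl2, 75 mM NaCl, 0.5% BSA. Membranes filtered and washed; bound radioactivity counted by scintillation.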

[27] = target: Growth hormone secretagogue receptor type 1 (Homo sapiens, UniProt Q92847); test: Displacement of [125I]human ghrelin from human ghrelin receptor expressed in CHO cell membranes incubated for 30 mins by scintillation counting method; procedure, shortened: as §10
[28] = Ratio of free drug concentration in brain of Sprague-Dawley rat model of high-fat diet-induced obesity at 30 mg/kg, po BID for 3 week to IC50 for displacement of [125I]human ghrelin from rat ghrelin receptor expressed in CHO cell membranes; assay type: organism-based; settings: in vivo, 504 h; procedure, shortened: as §1
[29] = Oral bioavailability in ICR mouse by LC/MS/MS method; assay type: ADME, organism-based; settings: in vivo
[30] = Total clearance in ICR mouse by LC/MS/MS method; assay type: ADME, organism-based; settings: in vivo
Rattus norvegicus [31] = test: Inhibition of daily weight gain in Sprague-Dawley rat model of high-fat diet-induced obesity at 30 mg/kg, po BID for14 days; assay type: functional, organism-based; procedure, shortened: as §3

Sequence of Growth hormone secretagogue receptor type 1 (Homo sapiens, UniProt Q92847) (Q92847 whole entry): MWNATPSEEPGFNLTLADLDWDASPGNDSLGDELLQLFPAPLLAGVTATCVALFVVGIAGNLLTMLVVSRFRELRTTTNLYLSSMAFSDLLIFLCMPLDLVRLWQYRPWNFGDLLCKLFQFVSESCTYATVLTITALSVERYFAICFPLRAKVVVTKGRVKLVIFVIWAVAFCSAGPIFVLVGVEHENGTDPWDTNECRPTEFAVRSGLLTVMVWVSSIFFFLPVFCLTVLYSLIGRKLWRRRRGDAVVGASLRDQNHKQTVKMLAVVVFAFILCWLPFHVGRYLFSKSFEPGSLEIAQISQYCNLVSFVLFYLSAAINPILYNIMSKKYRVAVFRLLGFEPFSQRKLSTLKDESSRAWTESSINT
T1 sequence (O08725 whole entry): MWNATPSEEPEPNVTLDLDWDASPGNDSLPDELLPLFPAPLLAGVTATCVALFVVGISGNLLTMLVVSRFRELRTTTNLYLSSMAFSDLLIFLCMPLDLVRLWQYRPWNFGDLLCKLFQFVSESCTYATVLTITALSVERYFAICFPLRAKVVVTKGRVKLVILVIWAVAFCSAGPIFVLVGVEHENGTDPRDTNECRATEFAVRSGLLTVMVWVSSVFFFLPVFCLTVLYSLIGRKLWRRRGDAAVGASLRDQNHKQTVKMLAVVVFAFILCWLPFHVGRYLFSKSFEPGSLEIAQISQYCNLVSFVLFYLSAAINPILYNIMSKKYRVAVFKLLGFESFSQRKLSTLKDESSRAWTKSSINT
Sequence of Growth hormone secretagogue receptor type 1 (Rattus norvegicus) (O08725 whole entry): as above

| Structure (SMILES) | Ratio [1] | IC50 [2] [nM] | Efficacy [3] [%] | inhibition (Rattus norvegicus [4]) | Kp at 2 h [5] | Ratio [6] | concentration at 504 h [7] [µM] | Efficacy [8] [%] | concentration at 504 h [9] [µM] | Ratio [10] | Efficacy [11] [%] | Ratio [12] | IC50 [13] [nM] | F (Rattus norvegicus [14]) [%] | Ratio [15] | Ratio [16] | Drug metabolism (Liver microsome) [pmol/min/mg] | IC50 [25] [nM] | IC50 [26] [nM] | IC50 [27] [nM] | other results |
| --- | --- | --- | --- | --- | --- | --- | --- | --- | --- | --- | --- | --- | --- | --- | --- | --- | --- | --- | --- | --- | --- |
| COc1ccc(CNC(=O)c2cc(C#CC(C)(C)NC(C)=O)cnc2NCc2ccc3c(c2)OCO3)cc1Cl | 2.9 | 34 | > 95 | inactive | 0.07 | 58 | 5.67 | > 95 | 1.89 | 286 | > 95 | 859 | 36.2 | 46.4 | 0.2 | 19 | 81 | 26 | 6.6 | 3 | AUC at 24 h [17]: 74.7 µg·h/mL; Ratio [18]: 8.6; fraction unbound at 4 h, 10 µM [19]: 0.01; concentration at 504 h [20]: 0.132 µM; inhibition (Rattus norvegicus [21]): inactive; CL (Rattus norvegicus [22]): 1.67 L/h/kg; AUC (Rattus norvegicus [23]): 24.901 µg·h/mL; concentration at 504 h [24]: 0.37 µM; Ratio [28]: 0.6 |
| COc1ccc(CNC(=O)c2cc(C3=C[C@@H]4CC[C@H](C3)N4C(C)=O)cnc2NCc2ccc3c(c2)OCO3)cc1Cl |  | 100 | > 95 |  |  |  |  | > 95 |  |  | > 95 |  | 32.8 |  |  |  | 39 | 9.8 | 5.6 | 0.3 | bioavailability [29]: 7.2%; clearance [30]: 10.8 L/h/kg |
| Cc1ccc(CNC(=O)c2cc(C#CC(C)(C)O)cnc2NCc2ccc3c(c2)OCO3)cc1C(F)F | 3.2 | 13 | > 95 | inactive | 0.21 | 203 | 0.272 | > 95 | 0.091 | 324 | > 95 | 972 | 11.6 | 23.8 | 0.7 | 68 | 103 | 5.4 | 0.28 | 0.44 | AUC at 24 h [17]: 3.31 µg·h/mL; Ratio [18]: 97; fraction unbound at 4 h, 10 µM [19]: 0.01; concentration at 504 h [20]: 0.019 µM; inhibition (Rattus norvegicus [21]): inactive; inhibition (Rattus norvegicus [31]): Active; CL (Rattus norvegicus [22]): 0.74 L/h/kg; AUC (Rattus norvegicus [23]): 1.105 µg·h/mL; concentration at 504 h [24]: 0.057 µM; Ratio [28]: 2 |
